Experimental data taken from ChEMBL document CHEMBL1156629, “Synthesis and discovery of high affinity folate receptor-specific glycinamide ribonucleotide formyltransferase inhibitors with antitumor activity” (J Med Chem, 2008).
Activity calls are given as the source filed them. No cut-off for these calls is given here.

What was measured:
[1] = Antiproliferative activity against human FRbeta expressing Chinese hamster D4 cells in presence of folic acid; settings: Cricetulus griseus
IGROV-1 [2] = test: Antiproliferative activity against human RFC and FRalpha expressing human IGROV1 cells in presence of folic acid
[3] = Antiproliferative activity against human RFC expressing Chinese hamster PC43-10 cells; settings: Cricetulus griseus
KB [4] = test: Antiproliferative activity against human RFC and FRalpha expressing human KB cells in presence of folic acid
[5] = target: T1, Trifunctional purine biosynthetic protein adenosine-3 (Homo sapiens, UniProt P22102)
T1 sequence (P22102 whole entry): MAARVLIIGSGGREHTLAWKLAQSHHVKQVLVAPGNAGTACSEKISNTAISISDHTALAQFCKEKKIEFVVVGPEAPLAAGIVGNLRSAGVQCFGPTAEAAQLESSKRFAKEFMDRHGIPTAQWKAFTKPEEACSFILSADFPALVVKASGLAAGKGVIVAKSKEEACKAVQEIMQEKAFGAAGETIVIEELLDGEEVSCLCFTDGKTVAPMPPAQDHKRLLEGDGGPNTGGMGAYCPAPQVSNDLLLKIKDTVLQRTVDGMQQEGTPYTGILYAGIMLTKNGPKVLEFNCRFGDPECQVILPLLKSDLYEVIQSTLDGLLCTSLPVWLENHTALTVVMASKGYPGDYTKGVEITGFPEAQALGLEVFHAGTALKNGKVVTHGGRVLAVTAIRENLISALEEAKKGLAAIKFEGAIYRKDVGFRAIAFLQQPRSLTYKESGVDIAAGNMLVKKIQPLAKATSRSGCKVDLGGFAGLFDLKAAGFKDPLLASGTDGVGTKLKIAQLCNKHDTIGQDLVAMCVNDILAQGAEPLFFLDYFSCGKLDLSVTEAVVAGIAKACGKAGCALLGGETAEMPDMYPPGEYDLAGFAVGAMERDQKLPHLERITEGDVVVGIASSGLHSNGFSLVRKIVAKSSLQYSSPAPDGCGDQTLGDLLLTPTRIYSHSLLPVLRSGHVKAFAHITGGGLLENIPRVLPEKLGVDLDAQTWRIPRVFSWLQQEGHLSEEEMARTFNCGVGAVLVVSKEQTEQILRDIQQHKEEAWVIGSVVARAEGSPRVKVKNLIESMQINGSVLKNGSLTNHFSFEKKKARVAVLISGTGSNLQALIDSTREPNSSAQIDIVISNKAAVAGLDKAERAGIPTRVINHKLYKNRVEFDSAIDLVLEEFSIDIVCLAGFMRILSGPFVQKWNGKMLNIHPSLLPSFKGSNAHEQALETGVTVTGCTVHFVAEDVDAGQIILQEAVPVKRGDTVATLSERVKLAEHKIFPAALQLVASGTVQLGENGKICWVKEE

IGROV-1 [6] = test: Antiproliferative activity against human RFC and FRalpha expressing human IGROV1 cells
R2 = test: Antiproliferative activity against human RFC expressing Chinese hamster R2 cells
[7] = target: T2, Trifunctional purine biosynthetic protein adenosine-3 (Mus musculus, UniProt Q64737); test: Inhibition of mouse recombinant GARFTase
T2 sequence (Q64737 whole entry): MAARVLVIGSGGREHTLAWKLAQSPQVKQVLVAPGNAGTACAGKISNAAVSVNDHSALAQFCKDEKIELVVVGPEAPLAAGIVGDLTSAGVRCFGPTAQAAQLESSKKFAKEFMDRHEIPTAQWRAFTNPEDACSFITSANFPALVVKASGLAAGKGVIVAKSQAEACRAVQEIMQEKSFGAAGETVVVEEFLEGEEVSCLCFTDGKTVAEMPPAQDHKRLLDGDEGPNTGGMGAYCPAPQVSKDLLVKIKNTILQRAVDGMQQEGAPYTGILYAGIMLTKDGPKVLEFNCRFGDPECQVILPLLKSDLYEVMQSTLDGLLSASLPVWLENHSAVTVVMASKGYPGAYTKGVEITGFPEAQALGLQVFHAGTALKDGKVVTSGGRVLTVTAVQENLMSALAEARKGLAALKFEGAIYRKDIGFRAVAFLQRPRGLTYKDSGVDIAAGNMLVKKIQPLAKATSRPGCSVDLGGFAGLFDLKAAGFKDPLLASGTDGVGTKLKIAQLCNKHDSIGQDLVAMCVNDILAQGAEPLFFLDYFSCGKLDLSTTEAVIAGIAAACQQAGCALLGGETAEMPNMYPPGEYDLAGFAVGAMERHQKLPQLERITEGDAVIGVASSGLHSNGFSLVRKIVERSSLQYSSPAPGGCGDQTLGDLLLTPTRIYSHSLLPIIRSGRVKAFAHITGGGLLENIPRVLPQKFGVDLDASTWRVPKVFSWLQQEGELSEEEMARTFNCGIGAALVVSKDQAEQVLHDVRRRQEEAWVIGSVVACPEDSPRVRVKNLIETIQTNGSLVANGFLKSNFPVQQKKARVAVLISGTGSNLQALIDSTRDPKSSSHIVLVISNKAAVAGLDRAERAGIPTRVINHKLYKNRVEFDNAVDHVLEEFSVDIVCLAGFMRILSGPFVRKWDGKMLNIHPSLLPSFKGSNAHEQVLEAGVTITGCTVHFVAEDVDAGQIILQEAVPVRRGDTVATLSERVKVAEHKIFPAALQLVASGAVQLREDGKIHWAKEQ

KB [8] = test: cells; settings: Homo sapiens
[9] = target: T3, Reduced folate transporter (Homo sapiens) (UniProt P41440); test: Inhibition of human RFC-mediated [3H]MTX transport expressed in Chinese hamster PC43-10 cells; type: cell-based; design: concentration or dose not given beside the values; settings: concentration not given here
T3 sequence (whole entry): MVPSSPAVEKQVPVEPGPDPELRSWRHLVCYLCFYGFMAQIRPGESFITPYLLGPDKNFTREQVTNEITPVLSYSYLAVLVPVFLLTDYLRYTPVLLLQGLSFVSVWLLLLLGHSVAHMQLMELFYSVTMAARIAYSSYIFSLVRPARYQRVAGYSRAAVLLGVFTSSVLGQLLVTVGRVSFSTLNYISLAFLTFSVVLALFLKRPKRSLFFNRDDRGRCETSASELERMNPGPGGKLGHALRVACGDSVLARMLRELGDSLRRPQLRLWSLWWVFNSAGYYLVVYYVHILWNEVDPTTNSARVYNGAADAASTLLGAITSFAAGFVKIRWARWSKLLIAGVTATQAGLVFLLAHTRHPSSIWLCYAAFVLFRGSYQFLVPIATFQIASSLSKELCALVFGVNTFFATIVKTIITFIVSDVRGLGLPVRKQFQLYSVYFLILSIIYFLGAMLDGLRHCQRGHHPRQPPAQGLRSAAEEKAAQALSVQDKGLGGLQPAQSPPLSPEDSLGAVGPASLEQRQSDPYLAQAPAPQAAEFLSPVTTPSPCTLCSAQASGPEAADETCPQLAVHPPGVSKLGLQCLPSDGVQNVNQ

[10] = Antiproliferative activity against human FRalpha expressing Chinese hamster RT16 cells in presence of folic acid; settings: Cricetulus griseus
cells [11] = settings: Cricetulus griseus, D4
cells [12] = settings: Cricetulus griseus, RT16
[13] = target: Folate receptor alpha (Homo sapiens) (UniProt P15328); test: Displacement of [3H]folic acid from human FRalpha in Chinese hamster RT16 cells; type: cell-based
Chain of Folate receptor alpha (Homo sapiens) (P15328 25-234 limits assumed): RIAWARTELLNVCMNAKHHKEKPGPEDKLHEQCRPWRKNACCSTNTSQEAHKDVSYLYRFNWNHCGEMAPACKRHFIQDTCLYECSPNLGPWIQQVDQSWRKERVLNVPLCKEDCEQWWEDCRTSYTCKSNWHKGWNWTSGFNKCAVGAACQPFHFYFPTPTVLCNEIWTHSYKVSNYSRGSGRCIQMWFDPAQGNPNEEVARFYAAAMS
How it was run: (§1)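 Cells were acid-stripped (pH 3.5 acetate buffer) and washed in ice-cold HEPES-buffered saline, pH 7.4. They were then incubated 15 min at 0°C with 50 nM [3H]folic acid (0.5 Ci/mmol) and a range of unlabeled ligand concentrations. Bound label was normalized to Lowry protein. […] Mean of 3 experiments.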

[14] = target: Folate receptor beta (Homo sapiens) (UniProt P14207); test: Displacement of [3H]folic acid from human FRbeta in Chinese hamster D4 cells; type: cell-based; how it was run: as §1
Chain of Folate receptor beta (Homo sapiens) (P14207 17-230 limits assumed): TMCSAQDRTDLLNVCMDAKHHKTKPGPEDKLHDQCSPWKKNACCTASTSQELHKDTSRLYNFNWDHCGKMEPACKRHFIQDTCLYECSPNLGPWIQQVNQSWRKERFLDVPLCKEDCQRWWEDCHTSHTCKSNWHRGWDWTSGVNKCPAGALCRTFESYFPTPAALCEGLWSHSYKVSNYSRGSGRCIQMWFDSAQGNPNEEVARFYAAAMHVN

KB [15] = test: cells; settings: Homo sapiens, read-out: INH
[16] = target: T3, Reduced folate transporter (Homo sapiens); test: Inhibition of human RFC-mediated [3H]MTX transport in Chinese hamster PC43-10 cells at 10 uM; type: cell-based

inhibition [16]	Compound	IC50 [1]	IC50 (IGROV-1 [2])	IC50 [3]	IC50 (KB [4])	IC50 (R2)	IC50 [7]	inhibition [9]	IC50 [10]	Activity [13]	Activity [14]	further results
	COc1cc(NCc2ccc3nc(N)nc(N)c3c2C)cc(OC)c1OC [TRIMETREXATE]	6.1 nM	8.6 nM									
	Nc1nc2[nH]c(Cc3ccc(C(=O)N[C@@H](CCC(=O)O)C(=O)O)cc3)cc2c(=O)[nH]1	> 1000 nM	> 1000 nM	> 1000 nM	> 1000 nM	> 1000 nM	> 20000 nM	< 20%	> 1000 nM			IC50 [5]: > 1000 nM; IC50 (IGROV-1 [6]): > 1000 nM; IC50 (KB [8]): > 1000 nM; IC50 (cells [11]): > 1000 nM; IC50 (cells [12]): > 1000 nM
	Nc1nc2ccc3ccc(CNc4ccc5c(c4)CN([C@@H](CCC(=O)O)C(=O)O)C5=O)cc3c2c(=O)[nH]1				32 nM				> 1000 nM			IC50 (KB [8]): 5.8 nM
	Nc1nc2[nH]c(CCCc3ccc(C(=O)N[C@@H](CCC(=O)O)C(=O)O)cc3)cc2c(=O)[nH]1	> 1000 nM	> 1000 nM	304 nM	> 1000 nM	448 nM	2440 nM	< 20%	> 1000 nM	Active	Active	
	Nc1nc2[nH]c(CCCCc3ccc(C(=O)N[C@@H](CCC(=O)O)C(=O)O)cc3)cc2c(=O)[nH]1		> 1000 nM	> 1000 nM	> 1000 nM	> 1000 nM	150 nM	< 20%	> 1000 nM	Active	Active	inhibition at 1 µM (KB [15]): > 97%
60%	Nc1nc2c(c(=O)[nH]1)C[C@@H](CCc1ccc(C(=O)N[C@@H](CCC(=O)O)C(=O)O)cc1)CN2 [LOMETREXOL]	275 nM							188 nM			
	Cc1nc(=O)c2cc(CN(C)c3ccc(C(=O)N[C@@H](CCC(=O)O)C(=O)O)s3)ccc2[nH]1 [RALTITREXED]											inhibition at 1 µM (KB [15]): > 99%
	Nc1nc2[nH]c(CCCCCCc3ccc(C(=O)N[C@@H](CCC(=O)O)C(=O)O)cc3)cc2c(=O)[nH]1	> 1000 nM	> 1000 nM	> 1000 nM	> 1000 nM	> 1000 nM	2510 nM	< 20%	> 1000 nM	Active	Active	IC50 [5]: 8.6 nM; IC50 (IGROV-1 [6]): 309 nM; IC50 (cells [11]): 198 nM; IC50 (cells [12]): 162 nM
60%	Nc1nc(=O)c2c([nH]1)NCC(CNc1ccc(C(=O)N[C@@H](CCC(=O)O)C(=O)O)cc1)N2C=O (stereo partly specified)											
	Nc1nc2[nH]c(CCCCCc3ccc(C(=O)N[C@@H](CCC(=O)O)C(=O)O)cc3)cc2c(=O)[nH]1	> 1000 nM	> 1000 nM	> 1000 nM	> 1000 nM	> 1000 nM	2260 nM	< 20%	> 1000 nM	Active	Active	IC50 [5]: 7.2 nM
60%	Nc1nc2[nH]cc(CCc3ccc(C(=O)N[C@@H](CCC(=O)O)C(=O)O)cc3)c2c(=O)[nH]1 [PEMETREXED]		200 nM									
60%	CN(Cc1cnc2nc(N)nc(N)c2n1)c1ccc(C(=O)N[C@@H](CCC(=O)O)C(=O)O)cc1 [METHOTREXATE]											
